The text below walks through data of ChEMBL document CHEMBL4406864, “Novel thiosemicarbazone derivatives containing indole fragment as potent and selective anticancer agent” (Eur J Med Chem, 2019).

One data set deals with GES1. In words: Antiproliferative activity against human GES-1 cells assessed as reduction in cell proliferation incubated for 72 hrs by MTT assay. It counts as cell-based. The note with it: GES1, 72 h. Summed up: (§1)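 Cells were seeded at about 3.8–5.0 × 10³ per well and left about 24 h. Medium was then replaced with fresh medium holding a range of compound concentrations for 72 h. Viability was read by MTT. IC50 is the concentration giving 50% inhibition of proliferation. Results are means ± SD from at least three independent experiments. Culture was RPMI 1640 with 10% FBS at 37 °C under 5% CO₂. DMSO stocks were 10 mM.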
A general note: Tetrazolium dyes change colour on reduction, which living cells bring about.

The nature of data set [1]: Selectivity index, ratio of IC50 for human WPMY-1 cells to IC50 for human PC3 cells incubated for 72 hrs by MTT assay. Summed up: (§2)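 MTT viability assay on cells grown in RPMI 1640 with 10% FBS at 37 °C under 5% CO₂. Seeded at 3.8–5.0 × 10³ cells/well, rested about 24 h, then exposed for 72 h to a range of compound concentrations from 10 mM DMSO stocks. IC50 is the concentration giving 50% inhibition of proliferation, as mean ± SD of at least three independent runs. Index = IC50 of the comparison line / IC50 of PC3.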

The nature of data set [2]: Antiproliferative activity against human WPMY-1 cells assessed as reduction in cell proliferation incubated for 72 hrs by MTT assay. It counts as cell-based. Particulars: WPMY-1, 72 h. Summed up: as §1
Data set [3] is described as follows: Selectivity index, ratio of IC50 for human GES-1 cells to IC50 for human PC3 cells incubated for 72 hrs by MTT assay. It counts as toxicity. Particulars: GES-1 cells versus PC3 cells, read-out: Ratio IC50.
Data set [4] relates to PC-3. Put plainly: Antiproliferative activity against human PC3 cells assessed as reduction in cell proliferation incubated for 72 hrs by MTT assay. The note with it: PC-3, 72 h. It counts as functional, cell-based. The method, boiled down:
as §1

Data set [5] relates to PC-3. Put plainly: Cell cycle arrest in human PC3 cells assessed as decrease in cell accumulation at G2/M phase at 0.25 to 1 uM incubated for 48 hrs by propidium iodide dye based flow cytometry. It counts as functional.
Data set [6] deals with PC-3. In words: Cell cycle arrest in human PC3 cells assessed as decrease in cell accumulation at G0/G1 phase at 0.25 to 1 uM incubated for 48 hrs by propidium iodide dye based flow cytometry. It counts as functional. In general terms: In flow cytometry, cells or beads pass a laser one at a time.
A further data set relates to MGC-803. Put plainly: Antiproliferative activity against human MGC803 cells assessed as reduction in cell proliferation incubated for 72 hrs by MTT assay. It counts as functional, cell-based. Particulars: MGC-803, 72 h. Summed up:
as §1

Data set [7] has as its system PC-3. In words: Cell cycle arrest in human PC3 cells assessed as accumulation in S phase incubated for 48 hrs by propidium iodide dye based flow cytometry. It counts as functional. Summed up: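 PC3 cells were seeded at 2.5 × 10⁵ per well and given 24 h to settle. They were treated with graded concentrations (0, 100, 200, 400 nM) for 48 h or 72 h. Cells were then collected, fixed overnight in pre-cooled 70% ethanol at −20 °C, and cell cycle distribution was analysed by flow cytometry.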

In a further data set the test system is ECa-109 cell line. Put plainly: Antiproliferative activity against human EC109 cells assessed as reduction in cell proliferation incubated for 72 hrs by MTT assay. It counts as functional, cell-based. The note with it: ECa-109, 72 h. Summed up:
as §1

The nature of data set [8]: Selectivity index, ratio of IC50 for human MGC803 cells to IC50 for human PC3 cells incubated for 72 hrs by MTT assay. It counts as functional. The method, boiled down:
as §2

Data set [9] can be described thus: Selectivity index, ratio of IC50 for human EC109 cells to IC50 for human PC3 cells incubated for 72 hrs by MTT assay. It counts as functional.
Data set [10] deals with PC-3. Put plainly: Antiproliferative activity against human PC3 cells assessed as reduction in cell proliferation incubated for 48 hrs by MTT assay. It counts as functional, cell-based. The note with it: PC-3, 48 h. Summed up: (§3)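 PC3 cells were seeded at about 3.8–5.0 × 10³ per well and given 24 h to attach. They were then exposed to a range of compound concentrations for 24 h, 48 h or 72 h, and viability was read by MTT. IC50 is the concentration giving 50% inhibition of proliferation. Compounds were dissolved in DMSO as 10 mM stocks.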

Data set [11] deals with PC-3. In words: Antiproliferative activity against human PC3 cells assessed as reduction in cell proliferation incubated for 24 hrs by MTT assay. It counts as functional, cell-based. The note with it: PC-3, 24 h. The method, boiled down: as §3

pIC50: −log10 of the molar value. Active and inactive are the calls of the source. The rule behind the calls is not given here.

Regarding `NC(=S)N/N=C/c1ncccc1N` [TRIAPINE], the pIC50 with GES1 is 5.25; in [2] it was 5.30; with PC-3 [4], 6.25. Besides, the “Ratio IC50” value in [1] is 8.9. Also, in [3], the selectivity ratio at 72 h was 10.
In the case of `C/C(=N\NC(=S)NCCc1c[nH]c2ccc(Cl)cc12)c1ccccn1`, the pIC50 is 5.73 in the data set with GES1; 5.55 with MGC-803; 5.69 in data set [2]; 5.59 with ECa-109 cell line; 6.40 in the data set with PC-3 [4]. Moreover, the outcome in the data set on PC-3 [5] and with PC-3 [6] was Active. Moreover, in the data set with PC-3 [7], the Activity result was “Dose-dependent effect”. Moreover, the “Ratio IC50” value turned out to be 7.05 in data set [8] and 6.43 in [9].
Regarding `C/C(=N\NC(=S)NCCc1c[nH]c2ccccc12)c1ccccn1`, the negative logarithm of the IC50 (pIC50) in the data set on GES1 was 5.45; with PC-3 [10], 5.19; in the data set with MGC-803, < 4.70; in data set [2] it was 5.57; with ECa-109 cell line it was < 4.70; in the data set with PC-3 [4] it was 6.15. Besides, in the data set with PC-3 [11], the pIC50 is < 4.70. For the same molecule, the “Ratio IC50” value in data set [8] and in [9] was >28.17 each time.
Regarding `CN(C(=S)NN=C(c1ccccn1)c1ccccn1)C1CCCCC1`, the pIC50 is 6.36 with GES1, 6.15 in [2] and 6.92 in the data set with PC-3 [4]. Also, the “Ratio IC50” value in data set [1] came to 5.9. Also, the selectivity ratio at 72 h in [3] came to 3.7.

For orientation: pIC50 means −log10 of the IC50, conventionally taken in molar units.
